In ChEMBL document CHEMBL3286230, “Tetra- and pentacyclic triterpene acids from the ancient anti-inflammatory remedy frankincense as inhibitors of microsomal prostaglandin E(2) synthase-1” (J Nat Prod, 2014):

Key:
[1] = molecular target: T1, Prostaglandin E synthase (Homo sapiens) (UniProt O14684); assay: Inhibition of microsomal PGES1 isolated from IL-1beta-stimulated human A549 cells assessed as residual activity at 10 uM preincubated for 15 mins followed by substrate addition measured after 1 min by RP-HPLC analysis relative to control; type: cell-free
T1 sequence (whole entry): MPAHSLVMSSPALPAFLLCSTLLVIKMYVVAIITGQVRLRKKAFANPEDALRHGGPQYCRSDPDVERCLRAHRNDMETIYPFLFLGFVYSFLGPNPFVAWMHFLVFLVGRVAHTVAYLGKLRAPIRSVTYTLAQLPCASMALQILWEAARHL
Method in brief: (§1)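 Enzyme source: microsomes from A549 cells, cultured 16 h at 37 °C and 5% CO2, then given fresh medium and induced with IL-1β (1 ng/mL) for 72 h. Microsomes were prepared by sonication and centrifugation at 174000g. Membranes in 0.1 M potassium phosphate pH 7.4 with 2.5 mM GSH were preincubated with compound or DMSO vehicle for 15 min at 4 °C. PGH2 (20 μM final) was added and the reaction ran 1 min at 4 °C. It was stopped with FeCl2/citric acid containing 11β-PGE2 as internal standard. PGE2 was measured by SPE and RP-HPLC; n = 3–4, mean + SEM.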

Prostaglandin E synthase = molecular target: T2, Prostaglandin E synthase (Homo sapiens, UniProt O14684); assay: Inhibition of microsomal PGES1 isolated from IL-1beta-stimulated human A549 cells preincubated for 15 mins followed by substrate addition measured after 1 min by RP-HPLC analysis; type: cell-free; method in brief: as §1
T2 sequence (O14684 whole entry): T1 sequence (whole entry)

[2] = molecular target: T3, Prostaglandin G/H synthase 1 (Ovis aries) (UniProt P05979); assay: Inhibition of ovine COX-1 using arachidonic acid as substrate assessed as residual activity at 10 uM preincubated for 5 mins followed by substrate addition measured after 5 mins by HPLC analysis relative to control
T3 sequence (whole entry): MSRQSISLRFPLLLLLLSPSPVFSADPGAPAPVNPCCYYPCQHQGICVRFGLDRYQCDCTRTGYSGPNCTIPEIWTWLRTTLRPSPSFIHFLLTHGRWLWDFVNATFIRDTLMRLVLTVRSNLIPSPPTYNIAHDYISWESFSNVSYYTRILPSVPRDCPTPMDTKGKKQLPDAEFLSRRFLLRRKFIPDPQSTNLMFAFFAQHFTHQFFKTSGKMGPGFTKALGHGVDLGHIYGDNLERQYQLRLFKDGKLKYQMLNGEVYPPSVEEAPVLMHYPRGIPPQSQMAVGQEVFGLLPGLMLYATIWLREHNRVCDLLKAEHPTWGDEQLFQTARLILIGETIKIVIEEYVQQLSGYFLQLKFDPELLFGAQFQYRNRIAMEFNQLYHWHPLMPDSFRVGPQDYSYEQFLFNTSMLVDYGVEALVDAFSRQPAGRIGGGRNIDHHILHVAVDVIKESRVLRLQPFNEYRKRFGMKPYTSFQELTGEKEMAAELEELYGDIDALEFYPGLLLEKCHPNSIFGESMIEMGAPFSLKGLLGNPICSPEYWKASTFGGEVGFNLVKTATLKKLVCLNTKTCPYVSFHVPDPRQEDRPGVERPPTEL

[3] = molecular target: T4, Prostaglandin G/H synthase 1 (Ovis aries, UniProt P05979); assay: Inhibition of ovine COX-1 using arachidonic acid as substrate preincubated for 5 mins followed by substrate addition measured after 5 mins by HPLC analysis
T4 sequence (P05979 whole entry): T3 sequence (whole entry)

[4] = molecular target: T5, Prostaglandin G/H synthase 2 (Homo sapiens, UniProt P35354); assay: Inhibition of human recombinant COX-2 using arachidonic acid as substrate preincubated for 5 mins followed by substrate addition measured after 5 mins by HPLC analysis
T5 sequence (P35354 whole entry): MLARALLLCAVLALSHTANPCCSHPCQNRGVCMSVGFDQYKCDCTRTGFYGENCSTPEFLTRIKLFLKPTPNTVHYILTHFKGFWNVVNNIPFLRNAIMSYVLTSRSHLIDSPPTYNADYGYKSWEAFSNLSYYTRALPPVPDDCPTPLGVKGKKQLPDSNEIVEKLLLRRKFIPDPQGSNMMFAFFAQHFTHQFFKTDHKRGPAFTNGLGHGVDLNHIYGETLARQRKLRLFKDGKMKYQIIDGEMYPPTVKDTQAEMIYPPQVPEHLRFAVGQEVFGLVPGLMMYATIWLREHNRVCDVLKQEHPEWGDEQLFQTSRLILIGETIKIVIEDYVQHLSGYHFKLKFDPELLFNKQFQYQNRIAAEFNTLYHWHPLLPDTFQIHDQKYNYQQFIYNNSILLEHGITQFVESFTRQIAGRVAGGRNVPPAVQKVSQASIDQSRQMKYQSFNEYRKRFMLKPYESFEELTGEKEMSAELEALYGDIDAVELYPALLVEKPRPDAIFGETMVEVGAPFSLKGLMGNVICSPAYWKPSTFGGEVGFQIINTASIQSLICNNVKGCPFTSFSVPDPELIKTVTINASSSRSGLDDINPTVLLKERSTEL

[5] = Cytotoxicity against human IMR32 cells after 48 hrs by MTT assay; type: functional, cell-based; conditions: IMR-32, 48 h
[6] = Cytotoxicity against human NB39 cells after 48 hrs by MTT assay; type: functional, cell-based; conditions: NB39, 48 h
SK-N-SH = assay: Cytotoxicity against human SK-N-SH cells after 48 hrs by MTT assay; type: functional, cell-based
[7] = molecular target: T4, Prostaglandin G/H synthase 1; assay: Inhibition of ovine COX-1 using arachidonic acid as substrate assessed as PGE2 formation after 2 mins by LC-MS/MS analysis
[8] = molecular target: T5, Prostaglandin G/H synthase 2; assay: Inhibition of human COX-2 using arachidonic acid as substrate assessed as PGE2 formation after 2 mins by LC-MS/MS analysis

Structure (SMILES)	Activity [1] [%]	IC50 (Prostaglandin E synthase) [µM]	Activity [2] [%]	IC50 [3] [µM]	IC50 [4] [µM]	IC50 [5] [µM]	IC50 [6] [µM]	IC50 (SK-N-SH) [µM]	IC50 [7] [µM]	IC50 [8] [µM]
CC(C)[C@@H]1CC[C@]2(C)[C@H](C(=O)C=C3[C@@H]4[C@@H](C)[C@H](C)CC[C@]4(C)CC[C@]32C)[C@@]1(C)CCC(=O)O	21.6	1	64.8	> 10	> 10					
C=C(C)[C@@H]1CC[C@]2(C)CC[C@]3(C)[C@H](CC[C@@H]4[C@@]5(C)CC[C@H](O)[C@](C)(C(=O)O)[C@@H]5CC[C@]43C)[C@@H]12	43.1	8.5				4.1	4.1	4.1		
CC(C)[C@@H]1CC[C@]2(C)[C@H](CC=C3[C@@H]4[C@@H](C)[C@H](C)CC[C@]4(C)CC[C@]32C)[C@@]1(C)CCC(=O)O	92.4	> 10								
CC(C)[C@@H]1CC[C@]2(C)[C@H](CC=C3[C@@H]4CC(C)(C)CC[C@]4(C)CC[C@]32C)[C@@]1(C)CCC(=O)O	74.1	> 10								
C=C(C)[C@@H]1CC[C@]2(CO)CC[C@]3(C)[C@H](CC[C@@H]4[C@@]5(C)CC[C@H](OC(C)=O)[C@](C)(C(=O)O)[C@@H]5CC[C@]43C)[C@@H]12	31.1	0.9	90.7	> 10	> 10					
CC(C)=CCC[C@H](C(=O)O)[C@@H]1CC[C@]2(C)C3=C(CC[C@@]12C)[C@@]1(C)CC[C@H](O)C(C)(C)[C@@H]1CC3	29.2	1.2	82.3	> 10	> 10					
CC(C)=CCC[C@H](C(=O)O)[C@@H]1CC[C@]2(C)C3=CC[C@H]4C(C)(C)[C@H](O)CC[C@]4(C)[C@H]3CC[C@@]12C	29.6	3	69.6	> 10	> 10					
C=C(C)[C@@H]1CC[C@]2(C)CC[C@]3(C)[C@H](CC[C@@H]4[C@@]5(C)CC[C@H](OC(C)=O)[C@](C)(C(=O)O)[C@@H]5CC[C@]43C)[C@@H]12	51.4	10				4.1	4.1	4.1		
CC(C)=CCC[C@H](C(=O)O)[C@H]1CC[C@]2(C)C3=C(CC[C@@]12C)[C@@]1(C)CCC(=O)C(C)(C)[C@H]1CC3 [BETA-ELEMONIC ACID]	16.7	0.9	81.1	> 10	> 10					
C=C(C)[C@@H]1CC[C@]2(C)[C@H](CC=C3[C@@H]4[C@@H](C)[C@H](C)CC[C@]4(C)CC[C@]32C)[C@@]1(C)CCC(=O)O	83.9	> 10							> 10	> 10
CC(=O)O[C@@H]1CC[C@]2(C)[C@H]3CC[C@@]4(C)[C@H]([C@H](CCC=C(C)C)C(=O)O)CC[C@]4(C)C3=CC[C@H]2C1(C)C	20.6	0.4		> 10						
CC(C)=CCC[C@H](C(=O)O)[C@@H]1CC[C@]2(C)C3=C(CC[C@@]12C)[C@@]1(C)CC[C@@H](O)C(C)(C)[C@@H]1CC3	3.5	1.1	81.9	> 10						
CC(=O)O[C@@H]1CC[C@]2(C)C3=C(CC[C@H]2C1(C)C)[C@@]1(C)CC[C@@H]([C@H](CCC=C(C)C)C(=O)O)[C@]1(C)CC3	36.8	0.4	63.2	> 10	> 10					
